According to ChEMBL document CHEMBL1128234, “Isothiocyanate-substituted benzyl ether opioid receptor ligands derived from 6 beta-naltrexol” (J Med Chem, 1995):

Tests used:
[1] = target: Mu-type opioid receptor (Cavia porcellus) (UniProt P97266); experiment: Irreversible binding affinity at mu-receptor was evaluated as % of control specific binding remaining washed at concentration of 80 (nM) using [3H]DAMGO radioligand
Method in brief: (§1)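 Guinea pig brain homogenate (less cerebellum) in 0.05 M Trizma pH 7.4, diluted 1:60. It was incubated with ligand 60 min at 25 °C, then diluted in ice-cold buffer and centrifuged 10000g. Washed samples were resuspended in buffer, incubated 15 min at 37 °C and recentrifuged. Binding used 1.0 nM [3H]DAMGO for 60 min at 25 °C, with filtration and counting. Nonspecific binding was set with 10 µM naloxone. Triplicates; % specific binding was taken relative to recovery controls.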

[2] = target: Kappa-type opioid receptor (Cavia porcellus) (UniProt P41144); experiment: Irreversible binding affinity at Opioid receptor kappa 1 was evaluated as % of control specific binding remaining washed at concentration of 50 (nM) using [3H]U-69593 radioligand
Method in brief: (§2)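 Diluted guinea pig brain homogenate is exposed to ligand for 60 min at 25 °C; protected samples are first preincubated 15 min at 37 °C with 1 naloxone. Washed samples are diluted in ice-cold Tris pH 7.4, spun at 10000g for 15 min at 4 °C, then resuspended and incubated 15 min at 37 °C, twice. Read-out is standard radioligand binding, expressed as % of recovery-sample specific binding. Test ligands run in triplicate; reference averaged over three assays.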

[3] = target: Kappa-type opioid receptor (Cavia porcellus, UniProt P41144); experiment: Inhibitory concentration against Opioid receptor kappa 1 using [3H]- U-69,593 radioligand
Method in brief: (§3)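 Guinea pig brain (minus cerebellum) homogenate in 0.05 M Tris pH 7.4, diluted 1:60 (0.8-1.5 mg protein/ml). Ligand tested in duplicate at nine concentrations; 60 min at 25 °C. Nonspecific binding defined with naloxone. Filtration, ice-cold buffer rinse, scintillation counting.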

[4] = target: Kappa-type opioid receptor (Cavia porcellus) (UniProt P41144); experiment: Irreversible binding affinity at Opioid receptor kappa 1 was evaluated as % of control specific binding remaining unwashed at concentration of 50 (nM) using [3H]U-69593 radioligand; method in brief: as §2
[5] = target: Kappa-type opioid receptor (Cavia porcellus) (UniProt P41144); experiment: Irreversible binding affinity at Opioid receptor kappa 1 was evaluated as % of control specific binding remaining protected at concentration of 50 (nM) using [3H]U-69593 radioligand; method in brief: as §2
[6] = target: Opioid receptors; mu/kappa/delta; experiment: Inhibitory concentration was determined against Opioid receptors using [3H]- bremazocine radioligand; type: protein assay, Cavia porcellus; method in brief: as §3
Mu-type opioid receptor = Mu-type opioid receptor (Cavia porcellus, UniProt P97266); experiment: Inhibitory concentration was determined against Opioid receptor mu 1 using [3H]- DAMGO radioligand; method in brief: as §3
[7] = target: Mu-type opioid receptor (Cavia porcellus) (UniProt P97266); experiment: Irreversible binding affinity at mu-receptor was evaluated as % of control specific binding remaining unwashed at concentration of 80 (nM) using [3H]DAMGO radioligand; method in brief: as §1
[8] = target: Kappa-type opioid receptor (Cavia porcellus) (UniProt P41144); experiment: Irreversible binding affinity at Opioid receptor kappa 1 was evaluated as % of control specific binding remaining unwashed at concentration of 90 (nM) using [3H]U-69593 radioligand; method in brief: as §2
[9] = target: Kappa-type opioid receptor (Cavia porcellus) (UniProt P41144); experiment: Irreversible binding affinity at Opioid receptor kappa 1 was evaluated as % of control specific binding remaining protected at concentration of 90 (nM) using [3H]U-69593 radioligand; method in brief: as §2
[10] = target: Mu-type opioid receptor (Cavia porcellus) (UniProt P97266); experiment: Irreversible binding affinity at mu-receptor was evaluated as % of control specific binding remaining washed at concentration of 35 (nM) using [3H]-DAMGO radioligand; method in brief: as §1
[11] = target: Mu-type opioid receptor (Cavia porcellus) (UniProt P97266); experiment: Irreversible binding affinity at mu-receptor was evaluated as % of control specific binding remaining unwashed at concentration of 35 (nM) using [3H]DAMGO radioligand; method in brief: as §1
[12] = target: Kappa-type opioid receptor (Cavia porcellus) (UniProt P41144); experiment: Irreversible binding affinity at Opioid receptor kappa 1 was evaluated as % of control specific binding remaining washed at concentration of 90 (nM) using [3H]-U-69,593 radioligand; method in brief: as §2
[13] = target: Mu-type opioid receptor (Cavia porcellus) (UniProt P97266); experiment: Irreversible binding affinity at mu-receptor was evaluated as % of control specific binding remaining protected at concentration of 35 (nM) using [3H]DAMGO radioligand; method in brief: as §2
[14] = target: Kappa-type opioid receptor (Cavia porcellus) (UniProt P41144); experiment: Irreversible binding affinity at Opioid receptor kappa 1 was evaluated as % of control specific binding remaining unwashed at concentration of 30 (nM) using [3H]U-69593 radioligand; method in brief: as §2
[15] = target: Kappa-type opioid receptor (Cavia porcellus) (UniProt P41144); experiment: Irreversible binding affinity at Opioid receptor kappa 1 was evaluated as % of control specific binding remaining washed at concentration of 30 (nM) using [3H]U-69593 radioligand; method in brief: as §2
[16] = target: Kappa-type opioid receptor (Cavia porcellus) (UniProt P41144); experiment: Irreversible binding affinity at Opioid receptor kappa 1 was evaluated as % of control specific binding remaining protected at concentration of 20 (nM) using [3H]U-69593 radioligand; method in brief: as §2
[17] = target: Kappa-type opioid receptor (Cavia porcellus) (UniProt P41144); experiment: Irreversible binding affinity at Opioid receptor kappa 1 was evaluated as % of control specific binding remaining protected at concentration of 30 (nM) using [3H]U-69593 radioligand; method in brief: as §2
[18] = target: Kappa-type opioid receptor (Cavia porcellus) (UniProt P41144); experiment: Irreversible binding affinity at Opioid receptor kappa 1 was evaluated as % of control specific binding remaining unwashed at concentration of 20 (nM) using [3H]U-69593 radioligand; method in brief: as §2
[19] = target: Kappa-type opioid receptor (Cavia porcellus) (UniProt P41144); experiment: Irreversible binding affinity at Opioid receptor kappa 1 was evaluated as % of control specific binding remaining washed at concentration of 20 (nM) using [3H]U-69593 radioligand; method in brief: as §2
[20] = target: Kappa-type opioid receptor (Cavia porcellus) (UniProt P41144); experiment: Irreversible binding affinity at Opioid receptor kappa 1 was evaluated as % of control specific binding remaining protected at concentration of 42 (nM) using [3H]U-69593 radioligand; method in brief: as §2
[21] = target: Mu-type opioid receptor (Cavia porcellus) (UniProt P97266); experiment: Irreversible binding affinity at mu-receptor was evaluated as % of control specific binding remaining washed at concentration of 2.5 (nM) using [3H]DAMGO radioligand; method in brief: as §1
[22] = target: Mu-type opioid receptor (Cavia porcellus) (UniProt P97266); experiment: Irreversible binding affinity at mu-receptor was evaluated as % of control specific binding remaining unwashed at concentration of 5 (nM) using [3H]DAMGO radioligand; method in brief: as §1
[23] = target: Mu-type opioid receptor (Cavia porcellus) (UniProt P97266); experiment: Irreversible binding affinity at mu-receptor was evaluated as % of control specific binding remaining washed at concentration of 5 (nM) using [3H]-DAMGO radioligand; method in brief: as §1
[24] = target: Mu-type opioid receptor (Cavia porcellus) (UniProt P97266); experiment: Irreversible binding affinity at mu-receptor was evaluated as % of control specific binding remaining protected at concentration of 5 (nM) using [3H]-DAMGO radioligand; method in brief: as §2
[25] = target: Kappa-type opioid receptor (Cavia porcellus) (UniProt P41144); experiment: Irreversible binding affinity at Opioid receptor kappa 1 was evaluated as % of control specific binding remaining washed at concentration of 42 (nM) using [3H]U-69593 radioligand; method in brief: as §2
[26] = target: Mu-type opioid receptor (Cavia porcellus) (UniProt P97266); experiment: Irreversible binding affinity at mu-receptor was evaluated as % of control specific binding remaining protected at concentration of 2.5 (nM) using [3H]DAMGO radioligand; method in brief: as §2
[27] = target: Mu-type opioid receptor (Cavia porcellus) (UniProt P97266); experiment: Irreversible binding affinity at mu-receptor was evaluated as % of control specific binding remaining unwashed at concentration of 2.5 (nM) using [3H]DAMGO radioligand; method in brief: as §2
[28] = target: Kappa-type opioid receptor (Cavia porcellus) (UniProt P41144); experiment: Irreversible binding affinity at Opioid receptor kappa 1 was evaluated as % of control specific binding remaining unwashed at concentration of 42 (nM) using [3H]U-69593 radioligand; method in brief: as §2

Kappa-type opioid receptor, sequence (P41144 whole entry): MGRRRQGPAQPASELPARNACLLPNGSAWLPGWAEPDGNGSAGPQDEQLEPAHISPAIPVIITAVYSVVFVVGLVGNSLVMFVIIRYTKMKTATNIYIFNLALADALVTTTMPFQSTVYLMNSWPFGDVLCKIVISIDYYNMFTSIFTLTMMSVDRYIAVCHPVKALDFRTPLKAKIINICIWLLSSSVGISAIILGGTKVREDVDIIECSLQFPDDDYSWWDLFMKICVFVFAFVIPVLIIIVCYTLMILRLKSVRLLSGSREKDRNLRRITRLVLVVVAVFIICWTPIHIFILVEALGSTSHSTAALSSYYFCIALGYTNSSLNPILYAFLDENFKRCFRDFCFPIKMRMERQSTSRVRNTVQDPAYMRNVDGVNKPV
Kappa-type opioid receptor (Cavia porcellus), sequence (P41144 whole entry): as above
Mu-type opioid receptor (Cavia porcellus), sequence (P97266 whole entry): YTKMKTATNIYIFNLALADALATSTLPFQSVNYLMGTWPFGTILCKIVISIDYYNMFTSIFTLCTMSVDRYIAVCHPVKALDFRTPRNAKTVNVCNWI
Mu-type opioid receptor, sequence (P97266 whole entry): as above

Structure (SMILES): Oc1ccc2c3c1O[C@H]1[C@H](OCc4cccc(N=C=S)c4)CC[C@@]4(O)C(C2)N(CC2CC2)CCC314 (stereo partly specified)
- Control [1]: 14%
- Control [2]: 25%
- IC50 [3]: 17 nM
- Control [4]: 12%
- Control [5]: 25%
- IC50 [6]: 27 nM
- IC50 (Mu-type opioid receptor): 27 nM
- Control [7]: 4%

Structure (SMILES): Oc1ccc2c3c1O[C@H]1[C@H](OCc4ccc(N=C=S)cc4)CC[C@@]4(O)C(C2)N(CC2CC2)CCC314 (stereo partly specified)
- Control [8]: 14%
- Control [9]: 27%
- Control [10]: 46%
- IC50 [3]: 21 nM
- Control [11]: 14%
- Control [12]: 28%
- IC50 [6]: 22 nM
- IC50 (Mu-type opioid receptor): 9.6 nM
- Control [13]: 48%

Structure (SMILES): Oc1ccc2c3c1O[C@H]1[C@H](OCc4cccc(CN=C=S)c4)CC[C@@]4(O)C(C2)N(CC2CC2)CCC314 (stereo partly specified)
- Control [14]: 22%
- Control [15]: 58%
- Control [16]: 94%
- Control [17]: 73%
- Control [18]: 56%
- Control [19]: 68%
- IC50 [3]: 6 nM
- IC50 [6]: 24 nM
- IC50 (Mu-type opioid receptor): 19 nM

Structure (SMILES): Oc1ccc2c3c1O[C@H]1[C@H](OCc4ccccc4N=C=S)CC[C@@]4(O)C(C2)N(CC2CC2)CCC314 (stereo partly specified)
- Control [20]: 40%
- Control [14]: 36%
- Control [21]: 40%
- Control [22]: 7%
- Control [15]: 35%
- Control [23]: 15%
- Control [17]: 55%
- Control [24]: 36%
- IC50 [3]: 8.2 nM
- Control [25]: 21%
- Control [26]: 68%
- Control [27]: 47%
- IC50 [6]: 8.8 nM
- Control [28]: 13%
- IC50 (Mu-type opioid receptor): 0.8 nM
